# Rows were chosen to be rich in hits. Some 2.9% of all compounds tested hit in one or more screens of this group.
# C2C12 statin = suppressors of statin myotoxicity in C2C12 myotubes, primary screen, cell-based, single point, plate reader | rescue of ATP level, % at 7.49 µM | C2C12 myotubes + simvastatin, ATP luminescence, 48 h; scaled: DMSO 0, geranylgeraniol control 100 | AID 602340, 2012 | hit rate 0.78% among 330,000;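 active = mean ATP rescue above about 67%, or every replicate alone reaching that limit, limit read from the data, passing the limit was not always enough; inconclusive = no clear call, values can overlap the other calls; inactive = mean under the limit and some replicate under it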;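 also: myotubes were challenged with 10 µM simvastatin during compound exposure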
# SIRT5 block = SIRT5 desuccinylase inhibitors, primary screen, biochemical, fluorescence imaging, single point, set 5 | inhibition, % at 15 µM | AID 652115, 2013 | hit rate 1.1% among 330,000 | Purified SirT5, succinyl-peptide AMC, trypsin-coupled fluorescence; in the data active = inhibition above about 15%; inconclusive = no clear call, values can overlap the other calls
# Target sequence (Q9NXA8 whole entry, looked up): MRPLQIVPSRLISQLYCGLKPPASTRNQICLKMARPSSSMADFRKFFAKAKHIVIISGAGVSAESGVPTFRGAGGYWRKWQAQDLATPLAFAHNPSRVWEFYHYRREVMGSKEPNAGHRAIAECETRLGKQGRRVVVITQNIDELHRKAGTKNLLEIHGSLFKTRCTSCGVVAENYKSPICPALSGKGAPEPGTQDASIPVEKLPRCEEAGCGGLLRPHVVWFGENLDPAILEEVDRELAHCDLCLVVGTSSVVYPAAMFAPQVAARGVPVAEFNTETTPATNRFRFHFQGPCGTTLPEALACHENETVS
# DENV2 CPE rescue = inhibitors of DENV2 cytopathic effect, primary screen, cell-based, plate reader, single concentration | DENV2-infected cells, cytopathic effect rescue | CPE inhibition, % at 9.99 µM | hit rate 1.7% among 350,000; in the data active = CPE inhibition above about 20%, passing the limit was not always enough; inconclusive = no clear call, values can overlap the other calls; tested in BHK-21 cells;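 also: 0% = median of neutral control wells and 100% = median of positive control wells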
# PGC1a acetyl inh = inhibitors of PGC1a acetylation signal, primary screen, cell-based, U2OS, AlphaScreen, inhibitor mode | hit rate 0.17% among 350,000 | AlphaScreen anti-acetyl-lysine; with virally co-expressed GCN5 acetyltransferase | inhibition, % at 15.6 µM | AID 651687, 2012;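 active = every replicate shows inhibition of at least 40%; inconclusive = mean inhibition at least 40% but some replicate below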;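 also: 0% = neutral control wells and 100% = positive control wells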
# S100A4 inh HTS = inhibitors of S100A4-myosin IIA peptide binding, primary screen, biochemical, fluorescence polarization, TAMRA-MyoIIA peptide; inhibition, % at 10.7 µM; hit rate 0.14% among 360,000; AID 652163, 2013;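 active = mean inhibition of at least 70% across replicates, with every replicate also reaching that level; inconclusive = mean inhibition reaches 70% but some replicates fall short; inactive = mean inhibition below 70%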
# Target sequence (P26447 whole entry, looked up): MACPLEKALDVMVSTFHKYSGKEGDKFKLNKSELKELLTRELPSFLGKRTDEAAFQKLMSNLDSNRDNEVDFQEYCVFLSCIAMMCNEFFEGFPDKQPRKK
#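 Material: S100A4 monomer protein | Medium: HEPES pH 7.2 with CaCl2, KCl, NaCl, DTT, Triton | Reagent: Labelled myosin peptide probe, 5 nM | Doses: One dose per compound | Times: 5 min incubation before reading | Benchmarks: Neutral control DMSO, positive control TFP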
# * hit, by the source's call; ? = inconclusive; / = no result shown; ! = not active in a repeat.
SMILES,C2C12 statin,SIRT5 block,DENV2 CPE rescue,PGC1a acetyl inh,S100A4 inh HTS
C[C@@H]1CCCCO[C@@H](CN(C)S(=O)(=O)c2ccc(F)cc2)[C@H](C)CN([C@@H](C)CO)C(=O)c2cc(NC(=O)CCCN(C)C)ccc2O1,/,-3,21*,4,-18
Cc1noc(C)c1NC(=O)N(C)C[C@@H]1Oc2ccc(N(C)C)cc2CC(=O)N([C@@H](C)CO)C[C@H]1C,-17,5,4,3,35
CC(=O)N[C@H]1CC[C@@H](CCNC(=O)C2CCC2)O[C@@H]1CO,-3,-2,8,-5,1
CCC(C(=O)Nc1ccccc1-c1ccccc1)c1ccccc1 (stereo unspecified),113*,-1,/,-10,0
C[C@@H]1CN([C@H](C)CO)S(=O)(=O)c2ccc(C3=CCCCC3)cc2O[C@H]1CN(C)S(=O)(=O)c1ccc(F)cc1,-37,30*,4,-18,0
COC(=O)c1ccc(-c2noc(CN(C)CCC3CCCCO3)n2)cc1 (stereo unspecified),/,-4,-3,/,0
CC(C)c1onc(C(=O)N2CCN(Cc3ccccc3)CC2)c1[N+](=O)[O-],8,/,168*,/,2
C[C@H]1CN([C@@H](C)CO)C(=O)c2cccc(NC(=O)C3CC3)c2O[C@H]1CN(C)Cc1ccc2c(c1)OCO2,-25,6,3,-3,55
C[C@H]1CN([C@@H](C)CO)C(=O)Cc2cc(NC(=O)C3CCCCC3)ccc2O[C@@H]1CN(C)S(=O)(=O)c1ccccc1,-15,1,-11,2,-2
O=C(NC(=S)N1CCN(c2ccc(F)cc2)CC1)c1cccs1,6,-3,-3,-11,11
O=C(c1cccc(-c2nnc(-c3ccccc3)o2)c1)N1CCCCC1,121*,/,/,-11,/
Cc1ccc(-c2ccc(CN3C(CC(C)C)C(=O)N(Cc4cn(Cc5ccco5)nn4)CCS3(=O)=O)cc2)cc1 (stereo unspecified),-4,-3,0,5,-14
CC1C=NC(S(=O)(=O)N2CC[C@@H]3[C@@H](CO)N(C)c4ccc(-c5ccc(F)cc5)cc4[C@@H]32)=N1 (stereo partly specified),49,/,21*,2,/
Cc1cccc(NC(=O)c2ccc(OC3CSC3)cc2)c1,105*,/,/,-14,/
NC(=Nc1ccccc1)Nc1ccccc1,9,0,4,5,-21
CCc1ccccc1SCc1noc(C(=O)NCC2CCCO2)c1C(=O)O (stereo unspecified),1,-4,/,3,-1
CCS(=O)(=O)c1ccc(-c2csc(-c3ccccc3Cl)n2)c(Cl)c1Cl,-4,/,/,-2,/
COc1ccccc1-c1ccc([C@H]2[C@H]3CN(C(=O)c4ccncc4)CCCCN3[C@H]2CO)cc1,/,0,22*,-3,-2
O=C(O)c1ccccc1NS(=O)(=O)c1ccc(NN=Cc2ccccc2F)c([N+](=O)[O-])c1,1,17*,2,/,0
CC(C)C(=O)Nc1ccc2c(c1)C(=O)N(C)[C@H]1CC[C@@H](CC(=O)NCc3ccccc3)O[C@@H]1CO2,-5,12,32*,-4,-1
O=C(NCc1ccccn1)C(=O)NCC1OCCN1S(=O)(=O)c1ccc(Br)cc1 (stereo unspecified),1,-2,64*,-12,3
C[C@H](CO)N1C[C@H](C)[C@H](CN(C)C(=O)c2ccccc2)Oc2cc(C3=CCCCC3)ccc2S1(=O)=O,-12,7,93*,14,0
C[C@@H]1CN([C@@H](C)CO)C(=O)c2cc(NS(=O)(=O)c3ccc(F)cc3)ccc2O[C@@H](C)CCCCO[C@@H]1CN(C)S(=O)(=O)c1cccs1,/,3,-7,-11,-9
COc1ccc(NC(=O)Nc2cccc3c2O[C@@H](CN(C)C(=O)Nc2ccc(F)cc2)[C@H](C)CN([C@H](C)CO)C3=O)cc1,11,4,-2,-9,18
O=C(Nc1nc2c(s1)CCCC2)c1ccc(S(=O)(=O)N2CCCc3ccccc32)cc1,/,/,/,-5,/
SMILES,C2C12 statin,SIRT5 block,DENV2 CPE rescue,PGC1a acetyl inh,S100A4 inh HTS
O=C(Cc1ccccc1)N[C@H]1CC[C@@H](CC(=O)N2CCOCC2)O[C@@H]1CO,-13,4,-2,8,13
CCN(C(=O)COC(=O)c1cc(=O)[nH]c2ccccc12)c1c(N)n(Cc2ccccc2)c(=O)[nH]c1=O,3,-5,65*,-3,-54
O=[N+]([O-])c1ccc(NN=Cc2cccc(O)c2)nc1,14,4,-6,-21,-6
C[C@@H]1CN([C@H](C)CO)C(=O)c2cc(NC(=O)Cn3cnnn3)ccc2O[C@@H]1CN(C)Cc1ccc(Oc2ccccc2)cc1,36,-2,13,2,-64
Cc1ccc(S(=O)(=O)Nc2ccc3c(c2)CC(=O)N([C@@H](C)CO)C[C@@H](C)[C@@H](CN(C)C(=O)Nc2ccc(F)cc2)O3)cc1,25,0,7,2,-21
C[C@@H]1CN([C@@H](C)CO)C(=O)c2cc(NC(=O)CCC(F)(F)F)ccc2O[C@@H](C)CCCCO[C@H]1CN(C)S(=O)(=O)c1cccs1,/,6,-6,-2,-9
CNC(=O)C[C@H]1CC[C@H]2[C@H](COc3ccc(NC(=O)c4ccc(F)c(F)c4)cc3C(=O)N2C)O1,5,11,?,-1,1
CCCC#Cc1ccc2c(c1)O[C@@H](CN(C)C(=O)c1cnccn1)[C@@H](C)CN([C@@H](C)CO)S2(=O)=O,35,28*,10,-4,-1
COc1cc(OC)cc(C(=O)Nc2ccc3nc4n(c(=O)c3c2)CCCC4)c1,-39,0,119*,/,-5
Cc1cc2ccccn2c1C(=S)NC(=O)c1ccccc1,8,0,-4,/,0

# High-throughput results deposited in PubChem by Broad Institute.
